TDP2 absorb: blocks human TDP2 phosphodiesterase activity; O95551; recombinant TDP2, T5PNP hydrolysis, p-nitrophenol absorbance 415 nm; inhibition, % at 12.8 µM; 370,000 compounds, 0.34% hits; AID 720702;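 active = inhibition above the mean of all tested compounds plus 3 SD, set per campaign, cut at about 25% in these data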;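 note: 0% = DMSO with enzyme and 100% = buffer with substrate but no TDP2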
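System: recombinant human TDP2 / Amount: 120 nM TDP2 per well / Also added: 5 mM T5PNP chromogenic substrate / Doses: 12.8 µM single point, 1% DMSO / Incubation: 2 h at 37 °C / Detection: p-Nitrophenol epi absorbance / Evaluation: % inhibition relative to enzyme-containing and enzyme-free wells / Repeats: singlicate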
PAD4 inh: blocks human protein arginine deiminase 4; Q9UM07; recombinant PAD4, RCA probe fluorescence polarization; inhibition, % at 6.36 µM; 330,000 compounds, 0.41% hits;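 active = percent inhibition above a cutoff equal to the mean of all tested compounds plus 3 SD, cut at about 15% in these data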;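 note: 0% = PAD4 with RCA probe and DMSO and 100% = probe without PAD4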
PRMT1 FP inh: inhibitors of human PRMT1; 370,000 compounds, 1.3% hits; recombinant PRMT1, activity-based probe fluorescence polarization; AID 652257; inhibition, % at 2.79 µM; Q99873;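 active = inhibition above about 21% made by adding two undisclosed values, limit read from the data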
Target sequence (Q99873 whole entry, looked up): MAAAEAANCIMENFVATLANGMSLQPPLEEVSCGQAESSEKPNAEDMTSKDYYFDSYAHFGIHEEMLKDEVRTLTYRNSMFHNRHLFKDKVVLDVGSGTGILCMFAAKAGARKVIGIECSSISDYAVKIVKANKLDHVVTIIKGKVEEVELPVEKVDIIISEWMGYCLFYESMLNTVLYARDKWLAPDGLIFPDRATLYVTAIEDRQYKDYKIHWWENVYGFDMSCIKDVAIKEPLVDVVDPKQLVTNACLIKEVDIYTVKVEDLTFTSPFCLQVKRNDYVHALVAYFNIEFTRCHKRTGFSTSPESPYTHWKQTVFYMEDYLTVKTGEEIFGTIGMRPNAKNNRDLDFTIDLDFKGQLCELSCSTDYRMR
GSTO1 inh: GSTO1 inhibition, counter-screen for RBBP9 inhibitors; P78417; recombinant GSTO1, activity-based probe fluorescence polarization; inhibition, % at 5.96 µM; 300,000 compounds, 1.1% hits; AID 1974;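 active = inhibition above the campaign mean inhibition plus 3 SD, cut at about 35% in these data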;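 note: 0% = GSTO1-1 with DMSO and 100% = wells lacking GSTO1-1 enzyme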
Target sequence (P78417 whole entry, looked up): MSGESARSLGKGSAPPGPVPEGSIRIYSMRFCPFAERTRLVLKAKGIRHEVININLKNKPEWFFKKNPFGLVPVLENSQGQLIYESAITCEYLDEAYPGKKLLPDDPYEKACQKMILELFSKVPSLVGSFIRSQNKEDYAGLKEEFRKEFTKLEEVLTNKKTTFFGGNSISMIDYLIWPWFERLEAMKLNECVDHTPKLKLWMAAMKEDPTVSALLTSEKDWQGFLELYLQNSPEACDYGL
Fh CTSL1 inh: counter-screen for PFM18AAP inhibitors: inhibitors of F. hepatica cathepsin L1. 300,000 compounds, 0.49% hits. recombinant F. hepatica cathepsin L1, Z-Leu-Arg-MCA fluorescence. AID 1906. inhibition, % at 5.96 µM;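 active = inhibition above the mean of all tested compounds plus 3 SD, set per screening campaign, cut at about 17% in these data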;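 note: 0% = plate median of test compound wells and 100% = 1 µM Z-Phe-Ala-diazomethylketone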
An asterisk follows results filed as active. Hits are enriched below; roughly 2.5% of the tested compounds scored in any of these assays.

For N#Cc1c(SCC(=O)Nc2cccc(C(F)(F)F)c2)sc2c(O)cc(=O)[nH]c12 the results were TDP2 absorb -1, PAD4 inh -11, PRMT1 FP inh 21*, GSTO1 inh -2 and Fh CTSL1 inh 3.
`CCCN1/C(=C2/SC(=S)N(CC)C2=O)C=Cc2ccccc21` gave TDP2 absorb 0, PAD4 inh 7, PRMT1 FP inh 2, GSTO1 inh -3 and Fh CTSL1 inh 30*.
`CCOC(=O)COc1nc(N(C)C)nc(N(C)C)n1` gave TDP2 absorb 3, PAD4 inh 1, PRMT1 FP inh 1, GSTO1 inh 2 and Fh CTSL1 inh -1.
`COc1ccccc1NC(=S)OC1CCC12CCC(c1ccccc1)CC2` (stereo unspecified) gave TDP2 absorb -1 and PRMT1 FP inh 2.
`O=C1Nc2ccc(C(F)(F)F)cc2N2CCCC12` (stereo unspecified) gave PAD4 inh -8, GSTO1 inh 38* and Fh CTSL1 inh 13.
O=C1/C(=C/C=C/c2ccccc2)Oc2c1ccc(O)c2CN1CCN(CCO)CC1 was read as TDP2 absorb -13, PAD4 inh -2, PRMT1 FP inh 21*, GSTO1 inh 5 and Fh CTSL1 inh 1.
For COc1ccccc1CNC(=O)c1c(N)n(CCCN2CCOCC2)c2nc3ccccc3nc12 the results were TDP2 absorb -10 and PRMT1 FP inh 2.
Screening COc1cccc(CNc2ccccc2O)c1OCc1ccccc1F returned TDP2 absorb 3, PAD4 inh -20, PRMT1 FP inh 5, GSTO1 inh 36* and Fh CTSL1 inh -2.
Screening Nc1sc2c(c1C(=O)NCCc1ccccc1)CCCC2 returned TDP2 absorb 13 and PRMT1 FP inh 36*.
`COc1cccc(CCc2nnc(N)s2)c1` gave TDP2 absorb -9, PAD4 inh 3, PRMT1 FP inh 23*, GSTO1 inh -1 and Fh CTSL1 inh -5.
`CCCCc1cc(=O)oc2cc(OCC(=O)N3CCOCC3)ccc12` gave TDP2 absorb 1, PAD4 inh -2, PRMT1 FP inh 4, GSTO1 inh -4 and Fh CTSL1 inh -3.
`COc1ccc(OCC(=O)OCC(=O)NC2CCCCC2C)cc1` (stereo unspecified) gave TDP2 absorb 2, PAD4 inh 1 and PRMT1 FP inh -1.
COc1ccc(/C(O)=C2/C(=O)C(=O)N(Cc3ccco3)C2c2cccs2)cc1 (stereo unspecified) was read as TDP2 absorb 0, PAD4 inh -5, PRMT1 FP inh 24*, GSTO1 inh 0 and Fh CTSL1 inh -2.
N#Cc1cccc(NC(=O)OCCN2C(=O)CCC23CCC(c2ccc(Cl)cc2)CC3)c1 (stereo unspecified) was read as TDP2 absorb 7 and PRMT1 FP inh -2.
Screening Cc1ccc(S(=O)(=O)CCC(=O)OCC(=O)Nc2sccc2C#N)cc1 returned TDP2 absorb -7 and PRMT1 FP inh 3.
For Cc1c(Cl)cccc1NC(=O)CSc1nnnn1C the results were TDP2 absorb 4, PAD4 inh 3 and PRMT1 FP inh 1.
Screening O=C(CNC(=O)c1cccc(F)c1)OCc1cc(=O)n2cc(Br)ccc2n1 returned TDP2 absorb 11, PAD4 inh -3, PRMT1 FP inh -1, GSTO1 inh 5 and Fh CTSL1 inh 17*.
`C#CCOCCOCCOCCNc1nc(N2CCN(C(=O)[C@H]([C@@H](C)CC)n3cc([C@@H](N)CC(C)C)nn3)CC2)nc(N2CCN(C(=O)[C@H](Cc3ccc(O)cc3)n3cc([C@@H](N)CC(C)C)nn3)CC2)n1` gave TDP2 absorb -5, PAD4 inh 3, PRMT1 FP inh -2, GSTO1 inh 5 and Fh CTSL1 inh 11.
COC(=O)[C@]12C[C@H](CC(=O)NCc3ccc(OC)c(OC)c3)C(=O)N(Cc3cccc4ccccc34)C1=C[C@H](C(C)(C)C)O[C@@H]2C was read as TDP2 absorb -8 and PRMT1 FP inh 0.
CCCCN1CCN(C2=NC(=O)N(c3ccc(Br)cc3)C(=O)C2)CC1 was read as TDP2 absorb -4 and PRMT1 FP inh 5.
Screening O=C(O)c1cccc(N2C(=O)/C(=C/c3ccc(SCc4ccc(Cl)cc4)o3)SC2=S)c1 returned TDP2 absorb 17 and PRMT1 FP inh 57*.
`CC1CCC2(CC1)CCC2NCc1ccc(Cl)c(Cl)c1` (stereo unspecified) gave TDP2 absorb 6 and PRMT1 FP inh 0.
For O=C(Nc1ccncc1)c1cccc(S(=O)(=O)N2CCc3ccccc32)c1 the results were TDP2 absorb -13, PAD4 inh -4, PRMT1 FP inh -1, GSTO1 inh -7 and Fh CTSL1 inh 17*.
For O=C(/C=C/c1ccccc1Cl)NC1CCS(=O)(=O)C1 (stereo unspecified) the results were TDP2 absorb 5, PAD4 inh -5, PRMT1 FP inh 3, GSTO1 inh -3 and Fh CTSL1 inh 42*.
For CN(C)c1ccc(N=Cc2nc(-c3ccccc3)oc2O)cc1 the results were TDP2 absorb 6, PAD4 inh 9, PRMT1 FP inh -4, GSTO1 inh 24 and Fh CTSL1 inh 8.
Screening O=C(CNc1ccc2ccccc2c1)N/N=C/c1ccncc1 returned TDP2 absorb -10, PAD4 inh -4, PRMT1 FP inh 22*, GSTO1 inh 1 and Fh CTSL1 inh -2.
`S=C(Nc1ccccc1)OC1CCC12CCC(c1ccccc1)CC2` (stereo unspecified) gave TDP2 absorb 3 and PRMT1 FP inh 1.
Screening Cn1c(=O)c(=O)n(C)c2cc(S(=O)(=O)N3CCN(Cc4ccc(F)cc4)CC3)ccc21 returned TDP2 absorb -3 and PRMT1 FP inh -2.
Screening CC(=O)Nc1ccc(-c2csc(N/N=C(/C)c3ccccc3)n2)cc1 returned TDP2 absorb 2, PAD4 inh -1, PRMT1 FP inh 19, GSTO1 inh -3 and Fh CTSL1 inh -4.
C=CCN1C(=O)[C@@H](CC(=O)NCC2CCCCC2)[C@]2(C(=O)OCC)CCCCC/C=C/12 was read as TDP2 absorb 1 and PRMT1 FP inh -3.
`COc1ccc(C(=O)N/C(=C/c2ccco2)C(=O)NCc2ccco2)cc1` gave TDP2 absorb -11, PAD4 inh 0, PRMT1 FP inh 25*, GSTO1 inh 6 and Fh CTSL1 inh 0.
For Cc1ccc(C)c(NC(=O)CN2C(=O)CCSc3ccccc32)c1 the results were TDP2 absorb 5 and PRMT1 FP inh 6.
For O=C(C(Cl)Cl)N1CCN(Cc2ccccc2)CC1 the results were TDP2 absorb 3, PAD4 inh -4, PRMT1 FP inh 0, GSTO1 inh 35* and Fh CTSL1 inh 2.
For CC(=O)Nc1ccc(-n2c(C)ccc2-c2ccccc2)cc1 the results were TDP2 absorb -26, PAD4 inh 5, PRMT1 FP inh 23*, GSTO1 inh -1 and Fh CTSL1 inh 9.
COC(=O)[C@H](CC(C)C)N(CCc1cn(Cc2ccccc2)nn1)S(=O)(=O)c1ccccc1Br was read as TDP2 absorb 0 and PRMT1 FP inh 2.

Source: PubChem BioAssay (The Scripps Research Institute Molecular Screening Center)
